Columns and labels:
[1] = Cytotoxicity against human Glioblastoma multiformi DBTRG; type: functional
Outline: (§1)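 XTT-tetrazolium growth assay, cells exposed 72 h to six to seven concentrations per compound. Phenazine methosulfate-XTT added for 6 h at 37 °C, then absorbance read at 450 and 630 nm. IC50 derived from median-effect plot of dose-effect data.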

[2] = system: TSGH; assay: In vitro cytotoxicity against human TSGH; type: functional, cell-based; outline: as §1
[3] = system: HONE1 cell line; assay: Cytotoxicity against human nasopharyngeal carcinoma HONE-1; type: functional, cell-based; outline: as §1
[4] = system: HT-29; assay: Cytotoxicity against human colon HT-29 cell line; type: functional, cell-based; outline: as §1
[5] = system: Nucleic Acid; assay: Percentage of protein-linked DNA breaks.; type: functional; set-up: concentration or dose not given beside the values
Outline: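 Log-phase cells labeled 24 h with [14C]-thymidine, trypsinized, resuspended at 5 × 10⁵ cells/mL and shaken 1 h at 37 °C in suspension. Drug at 10 μM added for 0.5 h. Protein-linked DNA breaks quantified by potassium-SDS coprecipitation and reported as percentage.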

[6] = system: HepG2; assay: Cytotoxicity against human hepatoma Hepa-G2; type: functional, cell-based; outline: as §1
[7] = Cytotoxicity against human nasopharyngeal carcinoma BM-1; type: functional; outline: as §1
[8] = system: CCRF-CEM; assay: (§2) Cytotoxicity against human T-cell acute lymphocytic leukemia CCRF-CEM; type: cell-based; outline: as §1
[9] = system: MX1; assay: Cytotoxicity against human Breast carcinoma MX-1; type: functional, cell-based; outline: as §1
[10] = system: Nucleic Acid; assay: Percentage of protein-linked DNA breaks; Not determined; type: functional
[11] = system: CCRF-CEM; assay: as §2; type: functional, cell-based; outline: as §1

Compound | IC50 [1] [µM] | IC50 [2] [µM] | IC50 [3] [µM] | IC50 [4] [µM] | Activity [5] [%] | IC50 [6] [µM] | IC50 [7] [µM] | IC50 [8] [µM] | IC50 [9] [µM] | Activity [10] [%] | IC50 [11] [µM]
CN(C)CCNC(=O)c1cc(NC(=O)CCC(=O)Nc2cc(CO)cc(Nc3c4ccccc4nc4ccccc34)c2)cn1C | 8.1 | 4.6 | 0.85 | 1.7 | 3.3 | 4.2 | 7 |  |  |  | 
CN1CCN(c2ccc3nc(-c4ccc5nc(-c6ccc(OCCCC(=O)Nc7cc(CO)cc(Nc8c9ccccc9nc9ccccc89)c7)cc6)[nH]c5c4)[nH]c3c2)CC1 | > 100 | > 100 | > 100 | > 100 |  | > 100 | > 100 | > 100 | > 100 |  | 
Nc1cc(CO)cc(Nc2c3ccccc3nc3ccccc23)c1 | 3.5 | 0.45 | 0.31 | 0.88 |  | 1.4 | 0.86 |  |  | 10.5 | 0.36
CN(C)CCNC(=O)c1cc(NC(=O)CCCC(=O)Nc2cc(CO)cc(Nc3c4ccccc4nc4ccccc34)c2)cn1C | 73.6 | 46.8 | 39 | > 100 | 0 | 100 | 73.3 |  |  |  | 
CCOC(=O)Nc1cc(COC(=O)CCC(=O)Nc2cc(C(=O)NCCN(C)C)n(C)c2)cc(Nc2c3ccccc3nc3ccccc23)c1 | 0.8 | 0.08 | 0.06 | 0.23 | 16.5 | 0.09 | 0.08 |  | 0.039 |  | 6.85
CN(C)CCNC(=O)c1cc(NC(=O)c2cc(NC(=O)CCC(=O)Nc3cc(CO)cc(Nc4c5ccccc5nc5ccccc45)c3)cn2C)cn1C | 20 | 4.8 | 2.4 | 4.4 | 3.3 | 7 | 8.6 |  |  |  | 
CCOC(=O)Nc1cc(CO)cc(Nc2c3ccccc3nc3ccccc23)c1 | 5 | 0.34 | 0.07 | 0.48 | 15 | 0.46 | 0.38 |  |  |  | 0.057
CCOC(=O)Nc1cc(COC(=O)CCCC(=O)Nc2cc(C(=O)Nc3cc(C(=O)NCCN(C)C)n(C)c3)n(C)c2)cc(Nc2c3ccccc3nc3ccccc23)c1 | 7.5 | 1.2 | 0.13 | 0.64 | 4.2 | 0.63 | 0.49 |  | 0.156 |  | 2.04
CN(C)CCNC(=O)c1cc(NC(=O)c2cc(NC(=O)CCCC(=O)Nc3cc(CO)cc(Nc4c5ccccc5nc5ccccc45)c3)cn2C)cn1C | > 100 | 36.4 | 63.9 | > 100 | 0 | 68 | 77.8 |  |  |  | 
CCOC(=O)Nc1cc(COC(=O)CCCC(=O)Nc2cc(C(=O)NCCN(C)C)n(C)c2)cc(Nc2c3ccccc3nc3ccccc23)c1 | 0.4 | 1.2 | 0.8 | 0.75 | 4.6 | 0.08 | 0.08 |  | 0.085 |  | 17.6

From ChEMBL document CHEMBL1135825, “Antitumor AHMA linked to DNA minor groove binding agents: synthesis and biological evaluation” (J Med Chem, 2002)
